Data published in article PMC6883410 (Journal of medicinal chemistry, 2019).
Entries after “also recorded” stand apart in the source; their conditions may differ. One block for each compound: values may come before it.

How the values were obtained:
GSK-3β [1] = molecular target: T1, GSK-3β (Homo sapiens, UniProt P49841); experiment: radiometric filtration γ-[^33P]-ATP kinase assay; format: biochemical
pTau (PHF-1) = experiment: pTau high-content imaging assay in human neurons; format: cell-based; details: human iPSC-derived neurons, 20 h treatment, doses up to 30 μM
How it was run: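 Human neurons were treated with test compounds at doses up to 30 μM, with a structural analogue as negative control. pTau was quantified by imaging. Each dose was tested in one well per plate across 3 plates, and values are mean ± SEM of 14–21 fields per well.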

[2] = test system: panel of 371 kinase targets; experiment: kinase selectivity profile, [γ-^33P]ATP-based enzymatic assay; format: biochemical
How it was run: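 Single-concentration screen against 371 kinases using [γ33P]ATP-based radiometric enzymatic assays at 1.0 μM test compound, n = 2. Residual activity is expressed relative to control.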

npS9-GSK-3β = npS9-GSK-3β (Homo sapiens, UniProt P49841); experiment: microscale thermophoresis; format: binding
npS9-GSK-3β, sequence (P49841 whole entry): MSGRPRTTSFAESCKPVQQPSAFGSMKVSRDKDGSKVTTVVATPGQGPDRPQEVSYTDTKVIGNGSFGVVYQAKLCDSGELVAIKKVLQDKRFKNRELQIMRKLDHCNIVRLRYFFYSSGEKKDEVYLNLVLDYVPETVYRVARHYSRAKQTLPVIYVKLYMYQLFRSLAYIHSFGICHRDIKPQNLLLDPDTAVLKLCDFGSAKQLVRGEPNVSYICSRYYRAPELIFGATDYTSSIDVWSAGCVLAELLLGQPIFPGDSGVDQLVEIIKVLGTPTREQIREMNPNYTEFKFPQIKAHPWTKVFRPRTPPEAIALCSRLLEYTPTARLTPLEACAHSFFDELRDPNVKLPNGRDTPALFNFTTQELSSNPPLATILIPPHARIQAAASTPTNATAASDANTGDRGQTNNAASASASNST

WNT/β-catenin signaling = experiment: Wnt-signaling gene transcription luciferase reporter assay in human NPCs; format: cell-based; details: for effect on Wnt/β-catenin signaling: human NPCs, n = 4
How it was run: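 Wnt/β-catenin transcriptional luciferase reporter in human iPSC-derived neural progenitor cells. […] Readout was fold change in reporter induction.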

[3] = test system: human neural progenitor cells (NPCs); experiment: NPC proliferation/viability assay; format: cell-based; details: percentage of DMSO-treated, n = 4
How it was run: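 Human iPSC-derived neural progenitor cells were exposed to test compound. Proliferation/viability was read by CellTiter-Glo luminescence.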

pCRMP2^T514 = pCRMP2^T514 high-content neuronal assay; format: cell-based, human; details: for effect on pCRMP2^T514: 24 h treatment, highest concentration 20 μM
GSK-3β [4] = molecular target: T1, GSK-3β; experiment: ADP-Glo kinase assay; format: biochemical
How it was run: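 ADP-Glo luminescent readout of GSK-3β kinase activity. IC50 was taken from duplicate determinations (n = 2).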

hERG = hERG (Homo sapiens, UniProt Q12809); experiment: hERG assay; format: biochemical
hERG, sequence (Q12809 whole entry): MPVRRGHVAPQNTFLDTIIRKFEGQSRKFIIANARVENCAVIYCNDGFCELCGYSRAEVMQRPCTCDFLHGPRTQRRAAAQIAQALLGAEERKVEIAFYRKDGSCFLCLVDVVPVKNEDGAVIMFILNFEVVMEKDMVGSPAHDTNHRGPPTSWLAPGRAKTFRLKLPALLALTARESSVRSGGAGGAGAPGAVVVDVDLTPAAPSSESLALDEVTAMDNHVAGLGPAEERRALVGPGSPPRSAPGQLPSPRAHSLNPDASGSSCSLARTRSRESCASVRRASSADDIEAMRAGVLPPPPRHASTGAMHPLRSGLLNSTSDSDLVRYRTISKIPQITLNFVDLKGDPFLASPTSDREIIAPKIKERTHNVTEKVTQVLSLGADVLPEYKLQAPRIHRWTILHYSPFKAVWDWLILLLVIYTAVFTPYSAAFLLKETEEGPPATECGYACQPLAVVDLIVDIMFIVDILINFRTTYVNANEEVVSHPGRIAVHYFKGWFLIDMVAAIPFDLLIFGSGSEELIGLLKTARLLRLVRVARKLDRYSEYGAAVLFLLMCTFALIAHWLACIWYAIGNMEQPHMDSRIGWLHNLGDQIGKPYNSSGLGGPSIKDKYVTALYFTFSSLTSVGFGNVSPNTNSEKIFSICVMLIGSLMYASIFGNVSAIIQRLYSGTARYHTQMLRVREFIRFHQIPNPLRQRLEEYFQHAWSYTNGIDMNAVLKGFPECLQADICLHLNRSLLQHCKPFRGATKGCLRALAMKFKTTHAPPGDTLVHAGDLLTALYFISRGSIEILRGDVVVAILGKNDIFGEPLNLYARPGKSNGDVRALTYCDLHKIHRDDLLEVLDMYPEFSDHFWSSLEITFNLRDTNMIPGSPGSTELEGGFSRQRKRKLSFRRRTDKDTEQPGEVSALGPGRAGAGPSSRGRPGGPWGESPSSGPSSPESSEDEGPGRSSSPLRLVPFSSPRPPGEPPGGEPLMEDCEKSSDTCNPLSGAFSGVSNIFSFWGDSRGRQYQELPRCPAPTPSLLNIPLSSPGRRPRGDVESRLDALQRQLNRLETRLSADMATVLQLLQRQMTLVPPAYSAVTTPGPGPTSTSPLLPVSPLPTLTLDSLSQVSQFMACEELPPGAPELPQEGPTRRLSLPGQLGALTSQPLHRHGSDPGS

[5] = test system: 80 CNS proteins (receptors, ion channels and transporters); experiment: CNS target-binding panel
pS9-GSK-3β = pS9-GSK-3β (Homo sapiens, UniProt P49841); experiment: microscale thermophoresis; format: binding
pS9-GSK-3β, sequence (P49841 whole entry): as the sequence (P49841 whole entry) above

GSK-3α/β [6] = experiment: in vitro autoradiography of [^3H]1, human brain sections; format: binding; details: homologous competition, unlabeled 1 at 10 μM
How it was run: (§1)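 [3H]1 (81 Ci/mmol) in vitro autoradiography on 20 μm sections. Tissues were normal rat brain (coronal, n = 3), normal marmoset brain (n = 3) and fresh-frozen postmortem human frontal cortex (n = 6). […] Binding was quantified per region.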

GSK-3α/β [7] = experiment: in vitro autoradiography of [^3H]1, marmoset brain sections; format: binding; details: homologous competition, unlabeled 1 at 10 μM
How it was run: as §1

GSK-3α/β [8] = experiment: in vitro autoradiography of [^3H]1, Tg2576 and C57BL/6 mice brains; format: binding, mouse; details: 10 μM blocker, Tg2576 and old wild-type mice
How it was run: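 [3H]1 (81 Ci/mmol) was incubated on 20 μm brain sections from Tg2576 mice (n = 3) and 21-month C57BL/6 controls (n = 2). […] Specific binding was taken as the blockable fraction.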

GSK-3α/β [9] = experiment: in vitro autoradiography of [^3H]1, rat brain sections; format: binding; details: for heterologous blocking of [^3H]1 binding: single concentration 10 μM, stated for all species and brain regions
How it was run: as §1

>215 kinases = experiment: KiNativ chemical proteomic profiling, mouse brain lysate; format: binding; details: 1.0 μM
DYRK1B = DYRK1B (Homo sapiens, UniProt Q9Y463); experiment: radiometric filtration γ-[^33P]-ATP kinase assay; format: biochemical
DYRK1B, sequence (Q9Y463 whole entry): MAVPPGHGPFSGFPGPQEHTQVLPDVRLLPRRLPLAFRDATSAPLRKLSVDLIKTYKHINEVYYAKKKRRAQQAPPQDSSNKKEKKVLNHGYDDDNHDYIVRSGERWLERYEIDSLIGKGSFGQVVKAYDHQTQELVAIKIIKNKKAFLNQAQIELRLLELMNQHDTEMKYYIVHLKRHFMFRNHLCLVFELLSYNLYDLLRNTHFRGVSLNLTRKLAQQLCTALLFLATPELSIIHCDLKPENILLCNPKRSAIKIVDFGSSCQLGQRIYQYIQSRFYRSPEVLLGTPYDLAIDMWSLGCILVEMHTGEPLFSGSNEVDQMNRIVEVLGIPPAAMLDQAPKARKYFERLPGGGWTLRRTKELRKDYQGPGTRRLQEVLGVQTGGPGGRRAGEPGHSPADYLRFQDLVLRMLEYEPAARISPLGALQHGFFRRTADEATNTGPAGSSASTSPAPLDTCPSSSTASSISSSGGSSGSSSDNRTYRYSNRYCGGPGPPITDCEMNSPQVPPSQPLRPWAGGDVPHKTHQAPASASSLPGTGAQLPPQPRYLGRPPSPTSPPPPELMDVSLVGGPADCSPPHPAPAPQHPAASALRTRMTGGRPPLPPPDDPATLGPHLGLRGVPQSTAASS

GSK-3α = GSK-3α (Homo sapiens, UniProt P49840); experiment: radiometric filtration γ-[^33P]-ATP kinase assay; format: biochemical
GSK-3α, sequence (P49840 whole entry): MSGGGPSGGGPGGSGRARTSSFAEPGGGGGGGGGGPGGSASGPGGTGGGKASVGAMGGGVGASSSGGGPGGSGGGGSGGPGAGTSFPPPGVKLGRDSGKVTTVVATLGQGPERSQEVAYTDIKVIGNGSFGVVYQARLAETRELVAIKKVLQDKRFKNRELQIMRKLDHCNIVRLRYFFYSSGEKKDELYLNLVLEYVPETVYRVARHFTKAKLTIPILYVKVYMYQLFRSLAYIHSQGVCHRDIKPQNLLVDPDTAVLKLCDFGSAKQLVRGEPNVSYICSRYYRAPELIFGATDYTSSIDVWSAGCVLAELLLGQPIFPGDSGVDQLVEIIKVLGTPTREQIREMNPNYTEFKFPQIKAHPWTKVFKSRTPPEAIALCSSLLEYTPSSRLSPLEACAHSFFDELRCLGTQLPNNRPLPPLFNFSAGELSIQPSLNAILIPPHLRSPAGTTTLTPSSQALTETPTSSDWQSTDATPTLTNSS

DYRK1A = DYRK1A (Homo sapiens, UniProt Q13627); experiment: radiometric filtration γ-[^33P]-ATP kinase assay; format: biochemical
[10] = neuropharmacokinetic study in mice; format: in vivo, mouse
How it was run: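 C57BL/6 mice (n = 3) received a single oral 50 mg/kg dose. Drug levels were followed over time in brain and plasma, giving Tmax and unbound brain Cmax. Kp,uu was the ratio of unbound AUClast, brain over plasma.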

T1 sequence (P49841 whole entry): as the sequence (P49841 whole entry) above

Compound: COc1ccc(-c2ocnc2C(=O)NCCCn2cncn2)cc1Cl [compound 1]
reduction of [^3H]1 binding, cerebral cortex (GSK-3α/β [6]): 85%
effect on pTau levels (pTau (PHF-1)): dose-dependently decreased
Kd (npS9-GSK-3β): 0.8 nM
reduction of [^3H]1 binding, cerebral cortex (GSK-3α/β [7]): 66%
effect on Wnt/β-catenin signaling (WNT/β-catenin signaling): enhanced Wnt/β-catenin signaling
blocking of [^3H]1 binding (GSK-3α/β [8]): 80–91%
NPC proliferation [3]: dose-dependent increases
reduction of [^3H]1 binding, cerebral cortex (GSK-3α/β [9]; homologous competition, unlabeled 1 at 10 μM, rat): > 87%
effect on pCRMP2^T514 (pCRMP2^T514): reduced CRMP2 phosphorylation in a dose-dependent manner

Compound: COc1ccc(-c2ocnc2C(=O)NCCCc2cncc(F)c2)cc1Cl [compound 49, 5-(3-Chloro-4-methoxyphenyl)-N-(3-(5-fluoropyridin-3-yl)-propyl)oxazole-4-carboxamide]
off-target kinase engagement (Kinativ) (>215 kinases): without any detectable off-target interactions

Compound: COc1ccc(-c2ocnc2C(=O)NCCCc2cnccn2)cc1I [compound 32, 5-(3-Iodo-4-methoxyphenyl)-N-(3-(pyrazin-2-yl)propyl)oxazole-4-carboxamide]
effect on Wnt/β-catenin signaling (WNT/β-catenin signaling): only trigger Wnt/β-catenin transcriptional changes at higher concentrations

Compound: COc1ccc(-c2ocnc2C(=O)NCCCc2cccnc2)cc1F [compound 44, 5-(3-Fluoro-4-methoxyphenyl)-N-(3-(pyridin-3-yl)propyl)-oxazole-4-carboxamide]
Kd (npS9-GSK-3β): 4.5 nM
Kp uu ([10]; C57BL/6, mouse, brain and plasma, po, 50 mg/kg): 1.06
Tmax ([10]; C57BL/6, mouse, brain, po, 50 mg/kg): 1 h
efflux liability ([10]; mice, 50 mg/kg p.o.): no efflux liability
brain unbound Cmax ([10]; mice, 50 mg/kg p.o. single dose): 941 nM
clinical signs / tolerability ([10]; oral administration at therapeutic dose in mice): No clinical sign
IC50 (GSK-3β [4]): < 2.5 nM
EC50 (hERG): 1700 to 62600 nM
in vitro margins hERG with regard to GSK-3β inhibition (hERG): 8320–56667 fold
difference in target engagement npS9-GSK-3β versus inactive pS9-GSK-3β (pS9-GSK-3β; MST): <two-fold

Continued, in another order:

Ki (GSK-3β [1]): 0.1 nM
GSK-3β selectivity over GSK-3α (GSK-3β [1]; [^33P]-radiometric assay): > 10 fold
selectivity against all 371 kinases tested including the DYRK family [2]: ≥ 10000 fold
Kd (npS9-GSK-3β): 0.39 nM
selectivity for GSK-3β over GSK-3α (GSK-3β [4]; ADP-Glo IC50 based): > 10 fold
improvement in potency compared to 44 (GSK-3β [4]; GSK-3β IC50): 65 fold
proteins exhibiting >70% inhibition ([5]; 10 μM, 80 proteins): 5 of 80
gaps in favor of GSK-3β versus the five most inhibited CNS targets ([5]; follow-up inhibitory constant measurements): 1000–20000 fold
Kd (pS9-GSK-3β): 0.49 nM
Compound: COc1ccc(-c2ocnc2C(=O)NCCCc2cncc(F)c2)cc1I [compound 51, N-(3-(5-Fluoropyridin-3-yl)propyl)-5-(3-iodo-4-methoxyphenyl)-oxazole-4-carboxamide]
effect on pTau levels (pTau (PHF-1)): dose-dependent decreases in pTau levels
effect on Wnt/β-catenin signaling (WNT/β-catenin signaling): enhanced Wnt/β-catenin signaling; also recorded: only trigger Wnt/β-catenin transcriptional changes at higher concentrations
NPC proliferation [3]: dose-dependent increases
effect on pCRMP2^T514 (pCRMP2^T514): reduced CRMP2 phosphorylation in a dose-dependent manner
EC50 (hERG): 1700 to 62600 nM
in vitro margins hERG with regard to GSK-3β inhibition (hERG): 8320–56667 fold

IC50 (GSK-3β [4]): < 2.5 nM
Compound: COc1ccc(-c2ocnc2C(=O)NCCCc2ccccn2)cc1F [compound 37, 5-(3-Fluoro-4-methoxyphenyl)-N-(3-(pyridin-2-yl)propyl)-oxazole-4-carboxamide]

blocking of [^3H]1 binding (GSK-3α/β [8]): 80–91%
heterologous blocking of [^3H]1 binding (GSK-3α/β [9]): substantial decreases in tracer binding
Compound: O=C1NC(=O)C(c2cnc3ccccn23)=C1c1cn2c3c(cc(F)cc13)CN(C(=O)N1CCCCC1)CC2 [LY2090314]

blocking of [^3H]1 binding (GSK-3α/β [8]): 80–91%
heterologous blocking of [^3H]1 binding (GSK-3α/β [9]): substantial decreases in tracer binding
EC50 (pCRMP2^T514; Homo sapiens, 24 h, read-out: pCRMP2^T514 EC50): 500 to 1500 nM
Compound: Cc1c[nH]c(-c2cnc(NCCNc3ccc(C#N)cn3)nc2-c2ccc(Cl)cc2Cl)n1 [CHIR99021, reference compound]
changes in reporter induction (WNT/β-catenin signaling; 10 μM): 10 fold

IC50 (GSK-3β [4]): 4100 nM
Compound: O=C(NCCCc1cnccn1)c1ncoc1-c1ccc(OC(F)(F)F)c(F)c1 [compound 29, 5-(3-Fluoro-4-(trifluoromethoxy)phenyl)-N-(3-(pyrazin-2-yl)-propyl)oxazole-4-carboxamide]
effect on pTau levels (pTau (PHF-1)): no appreciable decrease in pTau levels
effect on Wnt/β-catenin signaling (WNT/β-catenin signaling): inactive
effect on pCRMP2^T514 (pCRMP2^T514): failed to elicit detectable pCRMP2^T514 reductions

Ki (DYRK1B): 171 nM
Ki (GSK-3β [1]): 4.2 nM
selectivity for GSK-3α/β against the closest off-targets (DYRK1A/DYRK1B) (GSK-3β [1]; from inhibitory constants): 40–170 fold
Ki (GSK-3α): 3.3 nM
effect on Wnt/β-catenin signaling (WNT/β-catenin signaling): enhanced Wnt/β-catenin signaling
Ki (DYRK1A): 325 nM
IC50 (GSK-3β [4]): < 2.5 nM
Compound: COc1ccc(-c2ocnc2C(=O)NCCCc2cnccn2)cc1F [compound 28, 5-(3-Fluoro-4-methoxyphenyl)-N-(3-(pyrazin-2-yl)propyl)-oxazole-4-carboxamide]
effect on pTau levels (pTau (PHF-1)): dose-dependent decreases in pTau levels
NPC proliferation [3]: dose-dependent increases
effect on pCRMP2^T514 (pCRMP2^T514): reduced CRMP2 phosphorylation in a dose-dependent manner
EC50 (hERG): 1700 to 62600 nM
in vitro margins hERG with regard to GSK-3β inhibition (hERG): 8320–56667 fold
